In brackets after ≈: the same amount, converted by molar mass.
What was measured:
Vaccinia virus [1] = test: Inhibitory activity against vaccinia virus (VV).; format: functional, organism-based, Orthopoxvirus vaccinia
Outline: (§1)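 Confluent E6SM cell cultures were inoculated with 100 CCID50 of virus and left for 1 h adsorption, then residual virus was removed. Cultures were incubated with test compound at serial concentrations (400, 200, 100, ... μg/mL). Virus-induced cytopathicity was scored once it reached completion in untreated infected control cultures.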

Human alphaherpesvirus 1 [2] = test: Inhibitory activity against herpes simplex virus type 1 (HSV-1) KOS strain.; format: functional, organism-based
Outline: (§2)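 Confluent E6SM cell cultures were inoculated with 100 CCID50 of virus and allowed 1 h for adsorption. Residual virus was then removed, and the cells were incubated with test compound at 400, 200, 100, ... μg/mL. Viral cytopathicity was scored once it reached completion in untreated infected controls.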

Human alphaherpesvirus 1 [3] = test: Inhibitory activity against herpes simplex virus type 1 thymidine kinase (HSV-1 TK-) VMW 1837 strain.
Human alphaherpesvirus 1 [4] = test: Inhibitory activity against herpes simplex virus type 1 (HSV-1) F strain; format: functional, organism-based; outline: as §2
Cytomegalovirus [5] = test: Inhibitory activity against cytomegalovirus (CMV) Davis strain; format: functional, organism-based; conditions: Human betaherpesvirus 5
Outline: (§3)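 HEL cell cultures, grown to confluence, received 100 CCID50 of virus. After 1 h adsorption, the inoculum was removed and the cultures were incubated with serial concentrations of compound (400, 200, 100, ... μg/mL).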

[6] = Inhibitory activity against murine sarcoma virus induced transformation of murine C3H/3T3 embryo fibroblasts; format: functional, Mus musculus
Outline: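 Murine C3H/3T3 embryo fibroblasts were seeded at 5 × 10⁵ cells/mL. After 24 h they were infected with 80 focus-forming units of MSV for 90–120 min at 37 °C. The medium was then replaced with fresh medium containing various compound concentrations, and transformation was examined microscopically after 6 days.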

E6SM [7] = test: Inhibitory activity against herpes simplex virus type 2 (HSV-2) Lyons strain.; format: functional, cell-based, Homo sapiens; outline: as §2
Human alphaherpesvirus 2 [8] = test: Inhibitory activity against herpes simplex virus type 2 (HSV-2) 196 strain.; format: functional, organism-based; outline: as §2
Human alphaherpesvirus 2 [9] = test: Inhibitory activity against herpes simplex virus type 2 (HSV-2) G strain.; format: functional, organism-based; outline: as §2
[10] = system: Human immunodeficiency virus 1; test: Inhibitory activity of compound against human immunodeficiency virus type 1 (HIV-1) induced cytopathogenicity in MT-4 cells; format: functional, organism-based; conditions: Human immunodeficiency virus 1, MT4
Outline: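 Human MT-4 cells (~4 × 10⁵ cells/mL) were infected with 100 CCID50 of HIV-1 (IIIB)/mL and seeded into wells containing compound dilutions. After 5 days at 37 °C, viable cells were counted by trypan blue exclusion in a blood cell counting chamber.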

E6SM [11] = test: Compound was evaluated for inhibitory activity against herpes simplex virus type 1 thymidine kinase (HSV-1 TK-) B2006 strain; NA=not active; format: functional, cell-based, Homo sapiens; outline: as §2
Cytomegalovirus [12] = test: Inhibitory activity against cytomegalovirus (CMV) AD 169 strain; format: functional, organism-based; conditions: Human betaherpesvirus 5; outline: as §3
Human alphaherpesvirus 1 [13] = test: Iactivity against herpes simplex virus type 1 (HSV-1) McIntyre strain.; format: functional, organism-based; outline: as §2
Vaccinia virus [14] = test: Inhibitory activity against vaccinia virus (VV); format: functional, organism-based; conditions: Orthopoxvirus vaccinia; outline: as §1
[15] = system: Human immunodeficiency virus 2; test: Inhibitory activity against human immunodeficiency virus type 2 (HIV-2) induced cytopathogenicity in MT-4 cells; format: functional, organism-based; conditions: Human immunodeficiency virus 2, MT4
[16] = system: Human immunodeficiency virus 1; test: Inhibition of human immunodeficiency virus type 1 (HIV-1) induced cytopathogenicity in CEM cells; format: functional, organism-based; conditions: Human immunodeficiency virus 1, CCRF-CEM
Outline: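 CEM cells (~3 × 10⁵ cells/mL) were infected with 100 CCID50 of HIV-1 (IIIB)/mL and plated with dilutions of compound. After 4 days at 37 °C, giant cell formation was assessed microscopically.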

[17] = system: Human immunodeficiency virus 2; test: Inhibition of human immunodeficiency virus type 2 (HIV-2) induced cytopathogenicity in CEM cells; format: functional, organism-based; conditions: Human immunodeficiency virus 2, CCRF-CEM
Human alphaherpesvirus 1 [18] = test: Inhibitory activity against herpes simplex virus type 1 (HSV-1) KOS strain; format: functional, organism-based; outline: as §2
Human alphaherpesvirus 2 [19] = test: Inhibitory activity against herpes simplex virus type 2 (HSV-2) G strain; format: functional, organism-based; outline: as §2
[20] = Inhibitory activity against herpes simplex virus type 2 (HSV-2) 196 strain; format: functional; outline: as §2
Human alphaherpesvirus 1 [21] = test: Inhibition of herpes simplex virus type 1 (HSV-1) F strain; format: functional, organism-based; outline: as §2
Human alphaherpesvirus 2 [22] = test: Inhibitory activity against herpes simplex virus type 2 (HSV-2) Lyons strain; format: functional, organism-based; outline: as §2
Human alphaherpesvirus 1 [23] = test: Inhibitory activity against herpes simplex virus type 1 (HSV-1) McIntyre strain; format: functional, organism-based; outline: as §2
HEL = test: Compound was evaluated for inhibitory activity against varicella zoster virus thymidine kinase (VZV TK-) 07/1 strain; NA=not active; format: functional, cell-based, Homo sapiens

## Nc1nccc2c1ncn2CCOCP(=O)(O)O
Vaccinia virus [1]
  EC50: Not Active
Human alphaherpesvirus 1 [2]
  EC50: Not Active
Human alphaherpesvirus 1 [3]
  EC50: Not Active
Human alphaherpesvirus 1 [4]
  EC50: Not Active
Cytomegalovirus [5]
  EC50: 400 µg/mL (≈ 1470 µM)
[6]
  EC50: > 100 µg/mL
E6SM [7]
  EC50: Not Active
Human alphaherpesvirus 2 [8]
  EC50: Not Active
Human alphaherpesvirus 2 [9]
  EC50: Not Active
[10]
  EC50: > 200 µg/mL
E6SM [11]
  EC50: Not Active
Cytomegalovirus [12]
  EC50: 70 µg/mL (≈ 257 µM)
Human alphaherpesvirus 1 [13]
  EC50: Not Active

## Nc1ccn(CCOCP(=O)(O)O)c(=O)c1
Vaccinia virus [14]
  EC50: > 40 µg/mL
Human alphaherpesvirus 1 [2]
  EC50: Not Active
Human alphaherpesvirus 1 [3]
  EC50: Not Active
Human alphaherpesvirus 1 [4]
  EC50: Not Active
Cytomegalovirus [5]
  EC50: > 100 µg/mL
[6]
  EC50: > 100 µg/mL
E6SM [7]
  EC50: Not Active
Human alphaherpesvirus 2 [8]
  EC50: Not Active
Human alphaherpesvirus 2 [9]
  EC50: Not Active
[10]
  EC50: > 100 µg/mL
Cytomegalovirus [12]
  EC50: 100 µg/mL (≈ 403 µM)
[15]
  EC50: > 100 µg/mL
Human alphaherpesvirus 1 [13]
  EC50: Not Active

## Nc1nc(S)c2c(ncn2CCOCP(=O)(O)O)n1
Vaccinia virus [14]
  EC50: > 100 µg/mL
Cytomegalovirus [5]
  EC50: > 50 µg/mL
[6]
  EC50: 31 µg/mL (≈ 102 µM)
[16]
  EC50: > 100 µg/mL
[17]
  EC50: > 100 µg/mL
Human alphaherpesvirus 1 [18]
  EC50: > 100 µg/mL
[10]
  EC50: > 100 µg/mL
Human alphaherpesvirus 2 [19]
  EC50: > 100 µg/mL
Cytomegalovirus [12]
  EC50: > 50 µg/mL
[15]
  EC50: > 100 µg/mL

## Nc1nccc(OCCOCP(=O)(O)O)n1
Vaccinia virus [1]
  EC50: Not Active
[20]
  EC50: > 200 µg/mL
Cytomegalovirus [5]
  EC50: > 100 µg/mL
[6]
  EC50: 2.33 µg/mL (≈ 9.35 µM)
Human alphaherpesvirus 1 [21]
  EC50: > 200 µg/mL
Human alphaherpesvirus 1 [18]
  EC50: > 200 µg/mL
[10]
  EC50: > 100 µg/mL
Human alphaherpesvirus 2 [19]
  EC50: > 200 µg/mL
Human alphaherpesvirus 2 [22]
  EC50: 300 µg/mL (≈ 1200 µM)
Cytomegalovirus [12]
  EC50: > 100 µg/mL
[15]
  EC50: > 100 µg/mL
Human alphaherpesvirus 1 [23]
  EC50: 300 µg/mL (≈ 1200 µM)

## CC(C)OP(=O)(COCCn1cnc2c(N)nc(N)nc21)OC(C)C
[20]
  EC50: 240 µg/mL (≈ 645 µM)
Cytomegalovirus [5]
  EC50: 2 µg/mL (≈ 5.37 µM)
[16]
  EC50: > 100 µg/mL
Human alphaherpesvirus 1 [21]
  EC50: 240 µg/mL (≈ 645 µM)
Human alphaherpesvirus 1 [18]
  EC50: 240 µg/mL (≈ 645 µM)
[10]
  EC50: > 100 µg/mL
Human alphaherpesvirus 2 [19]
  EC50: > 400 µg/mL
Human alphaherpesvirus 2 [22]
  EC50: 240 µg/mL (≈ 645 µM)
Cytomegalovirus [12]
  EC50: 2 µg/mL (≈ 5.37 µM)
Human alphaherpesvirus 1 [23]
  EC50: 89 µg/mL (≈ 239 µM)

## Nc1cc2c(ncn2CCOCP(=O)(O)O)c(N)n1
Vaccinia virus [14]
  EC50: 150 µg/mL (≈ 522 µM)
[20]
  EC50: 100 µg/mL (≈ 348 µM)
Cytomegalovirus [5]
  EC50: > 50 µg/mL
[6]
  EC50: 144 µg/mL (≈ 501 µM)
[16]
  EC50: 30 µg/mL (≈ 104 µM)
Human alphaherpesvirus 1 [21]
  EC50: 70 µg/mL (≈ 244 µM)
[17]
  EC50: 16 µg/mL (≈ 55.7 µM)
Human alphaherpesvirus 1 [18]
  EC50: 150 µg/mL (≈ 522 µM)
[10]
  EC50: 51 µg/mL (≈ 178 µM)
Human alphaherpesvirus 2 [19]
  EC50: 70 µg/mL (≈ 244 µM)
Human alphaherpesvirus 2 [22]
  EC50: 70 µg/mL (≈ 244 µM)
Cytomegalovirus [12]
  EC50: > 50 µg/mL
[15]
  EC50: 78.5 µg/mL (≈ 273 µM)
Human alphaherpesvirus 1 [23]
  EC50: 100 µg/mL (≈ 348 µM)

## Nc1nc2c(ncn2CCOCP(=O)(O)O)c(=O)[nH]1 [GS-438]
[6]
  EC50: 0.0006 µg/mL (≈ 0.00207 µM)
[17]
  EC50: 0.03 µg/mL (≈ 0.104 µM)
[10]
  EC50: > 0.2 µg/mL
[15]
  EC50: > 0.2 µg/mL

## Nc1nc(Cl)nc2c1ncn2CCOCP(=O)(O)O
Vaccinia virus [14]
  EC50: > 40 µg/mL
Human alphaherpesvirus 1 [2]
  EC50: Not Active
Human alphaherpesvirus 1 [3]
  EC50: Not Active
Human alphaherpesvirus 1 [4]
  EC50: Not Active
Cytomegalovirus [5]
  EC50: 85 µg/mL (≈ 276 µM)
[6]
  EC50: 18.2 µg/mL (≈ 59.2 µM)
E6SM [7]
  EC50: Not Active
Human alphaherpesvirus 2 [8]
  EC50: Not Active
Human alphaherpesvirus 2 [9]
  EC50: Not Active
[10]
  EC50: > 100 µg/mL
Cytomegalovirus [12]
  EC50: 88 µg/mL (≈ 286 µM)
[15]
  EC50: > 100 µg/mL
Human alphaherpesvirus 1 [13]
  EC50: Not Active

## Nc1nc(=O)ccn1CCOCP(=O)(O)O
Human alphaherpesvirus 1 [3]
  EC50: Not Active
Human alphaherpesvirus 1 [4]
  EC50: Not Active
Cytomegalovirus [5]
  EC50: > 100 µg/mL
[6]
  EC50: > 100 µg/mL
E6SM [7]
  EC50: Not Active
Human alphaherpesvirus 2 [8]
  EC50: Not Active
Human alphaherpesvirus 2 [9]
  EC50: Not Active
Human alphaherpesvirus 1 [18]
  EC50: > 400 µg/mL
[10]
  EC50: > 100 µg/mL
Cytomegalovirus [12]
  EC50: > 100 µg/mL
[15]
  EC50: > 100 µg/mL
Human alphaherpesvirus 1 [13]
  EC50: Not Active

## Nc1nc(O)c2c(ncn2CCOCP(=O)(O)O)n1
Vaccinia virus [14]
  EC50: > 400 µg/mL
[20]
  EC50: 200 µg/mL (≈ 692 µM)
HEL
  EC50: Not Active
Cytomegalovirus [5]
  EC50: > 50 µg/mL
[6]
  EC50: 96 µg/mL (≈ 332 µM)
[16]
  EC50: > 100 µg/mL
Human alphaherpesvirus 1 [21]
  EC50: 200 µg/mL (≈ 692 µM)
[17]
  EC50: > 100 µg/mL
Human alphaherpesvirus 1 [18]
  EC50: 300 µg/mL (≈ 1040 µM)
Human alphaherpesvirus 2 [19]
  EC50: 300 µg/mL (≈ 1040 µM)
Human alphaherpesvirus 2 [22]
  EC50: > 400 µg/mL
Cytomegalovirus [12]
  EC50: > 50 µg/mL
Human alphaherpesvirus 1 [23]
  EC50: 150 µg/mL (≈ 519 µM)

Reference: ChEMBL document CHEMBL1132160, “Structure-antiviral activity relationship in the series of pyrimidine and purine N-[2-(2-phosphonomethoxy)ethyl] nucleotide analogues. 1. Derivatives substituted at the carbon atoms of the base” (J Med Chem, 1999)
